The results in this text go back to ChEMBL document CHEMBL1255546, “Discovery of potent and selective histamine H3 receptor inverse agonists based on the 3,4-dihydro-2H-pyrazino[1,2-a]indol-1-one scaffold” (Bioorg Med Chem Lett, 2010).

pEC50, pIC50, pKi: −log10 of the molar value. Converted amounts (≈) assume the structure as drawn. The source made the active and inactive calls. The rule behind the calls is not given here. Where only a bound is given, the exact number is not on record here.

Data set [1] can be described thus: Intrinsic clearance in human liver microsomes. It counts as ADME, Microsome. In general terms: Liver microsomes are a subcellular fraction often used to study metabolism.
In data set [2] the target is Histamine H2 receptor (Homo sapiens) (UniProt P25021). Description: Displacement of [3H]-tiotidine from human histamine H2 receptor. On the set-up: concentration or dose not given beside the values. The note with it: concentration not given here. In outline: (§1)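 Radioligand displacement assays, single determination (n = 1) each: [3H]-mepyramine at H1, [3H]-tiotidine at H2, [3H]-histamine at H4.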
Background: Loss of bound radioactivity is the signal in a displacement assay; it reports binding, not function.

A short description of data set [3]: Aqueous solubility of the compound in 0.05 M phosphate buffer at pH 6.5. In kind it is physicochemical.
Data set [4] is described as follows: Lipophilicity, log D of the compound at pH 7.4. It counts as physicochemical. The note with it: buffer.
The target of a further data set is Cytochrome P450 2D6 (Homo sapiens, UniProt P10635). As to the kind of experiment: Inhibition of CYP2D6. It counts as ADME.
A further data set deals with Cytochrome P450 2C9 (Homo sapiens, UniProt P11712). As to the kind of experiment: Inhibition of CYP2C9. It counts as ADME.
The target of data set [5] is Histamine H4 receptor (Homo sapiens) (UniProt Q9H3N8). As to the kind of experiment: Displacement of [3H]-histamine from human histamine H4 receptor. On the set-up: concentration or dose not given beside the values. Particulars: concentration not given here. In outline:
as §1

Another data set deals with Cytochrome P450 3A4 (Homo sapiens, UniProt P08684). Description: Inhibition of CYP3A4. It counts as ADME.
Data set [6] can be described thus: Intrinsic clearance in rat liver microsomes. It counts as ADME, Microsome.
Data set [7] deals with Histamine H1 receptor (Homo sapiens) (UniProt P35367). As to the kind of experiment: Displacement of [3H]-mepyramine from human histamine H1 receptor. The note with it: concentration not given here. Set-up: concentration or dose not given beside the values. The method, boiled down:
as §1

Data set [8] deals with T1, Histamine H3 receptor (Homo sapiens, UniProt Q9Y5N1). Description: Inverse agonist activity at human recombinant histamine H3 receptor assessed as effect on [35S]GTPgammaS binding. It counts as functional. In general terms: Binding of GTPγS marks nucleotide exchange on a G protein.
Data set [9] deals with Rattus norvegicus. As to the kind of experiment: Toxicity in rat assessed as change in behavioral effect at 10 mg/kg, po measured for 1 hr. In kind it is organism-based. Set-up: dose 10 mg/kg, route oral. The note with it: in vivo.
The target in data set [10] is T2, Histamine H3 receptor (Rattus norvegicus, UniProt Q9QYN8). As to the kind of experiment: Inverse agonist activity at rat histamine H3 receptor. In kind it is functional.
The target in data set [11] is T1, Histamine H3 receptor. As to the kind of experiment: Displacement of [3H]-RAMH from human histamine H3 receptor.
Data set [12] deals with Rattus norvegicus. As to the kind of experiment: Inhibition of (R)-alpha-methyl histamine-induced increased water intake in rat dipsogenia model at 10 mg/kg, po. It counts as functional.
Data set [13] concerns Rattus norvegicus. As to the kind of experiment: Inhibition of water intake in rat dipsogenia model at 10 mg/kg, po. In kind it is functional, organism-based. On the set-up: dose 10 mg/kg.
The target of data set [14] is T2, Histamine H3 receptor. As to the kind of experiment: Binding affinity to rat histamine H3 receptor.
Data set [15] concerns the target T1, Histamine H3 receptor. The note with it: 3 uM.

Chain of Cytochrome P450 2C9 (P11712 whole entry): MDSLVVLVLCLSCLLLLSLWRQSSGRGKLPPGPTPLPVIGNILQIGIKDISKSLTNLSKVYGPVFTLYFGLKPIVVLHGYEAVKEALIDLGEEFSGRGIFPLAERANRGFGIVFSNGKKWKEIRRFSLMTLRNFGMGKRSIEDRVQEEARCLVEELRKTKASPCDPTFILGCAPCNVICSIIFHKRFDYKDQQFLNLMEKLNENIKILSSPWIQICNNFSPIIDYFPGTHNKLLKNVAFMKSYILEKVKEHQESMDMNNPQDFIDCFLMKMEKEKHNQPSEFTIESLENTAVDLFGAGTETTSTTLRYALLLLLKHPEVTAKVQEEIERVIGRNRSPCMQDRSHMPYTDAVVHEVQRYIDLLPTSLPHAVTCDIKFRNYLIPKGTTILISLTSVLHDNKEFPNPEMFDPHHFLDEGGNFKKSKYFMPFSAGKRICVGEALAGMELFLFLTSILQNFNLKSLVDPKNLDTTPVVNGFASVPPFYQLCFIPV
T1 sequence (Q9Y5N1 whole entry): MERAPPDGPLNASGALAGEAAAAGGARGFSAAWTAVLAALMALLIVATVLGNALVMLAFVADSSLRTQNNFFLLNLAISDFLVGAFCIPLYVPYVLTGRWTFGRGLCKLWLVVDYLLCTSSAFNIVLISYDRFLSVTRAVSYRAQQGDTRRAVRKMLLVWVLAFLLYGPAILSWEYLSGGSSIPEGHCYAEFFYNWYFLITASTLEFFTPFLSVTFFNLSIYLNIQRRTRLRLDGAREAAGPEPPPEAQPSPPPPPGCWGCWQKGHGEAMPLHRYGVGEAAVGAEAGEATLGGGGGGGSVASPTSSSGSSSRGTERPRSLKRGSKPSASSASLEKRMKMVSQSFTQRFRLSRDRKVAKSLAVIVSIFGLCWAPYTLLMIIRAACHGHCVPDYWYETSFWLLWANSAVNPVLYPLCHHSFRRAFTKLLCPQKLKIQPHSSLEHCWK
Chain of Histamine H2 receptor (Homo sapiens) (P25021 whole entry): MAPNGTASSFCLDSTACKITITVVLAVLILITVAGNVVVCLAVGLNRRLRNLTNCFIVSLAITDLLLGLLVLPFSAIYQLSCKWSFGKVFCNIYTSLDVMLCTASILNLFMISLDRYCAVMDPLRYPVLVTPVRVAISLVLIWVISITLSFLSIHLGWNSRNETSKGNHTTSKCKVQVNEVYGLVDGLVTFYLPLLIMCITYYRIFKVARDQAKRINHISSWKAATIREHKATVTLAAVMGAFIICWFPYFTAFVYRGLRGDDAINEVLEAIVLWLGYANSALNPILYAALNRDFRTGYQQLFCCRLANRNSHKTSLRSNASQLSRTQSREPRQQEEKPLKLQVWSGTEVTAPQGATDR
Chain of Cytochrome P450 3A4 (P08684 whole entry): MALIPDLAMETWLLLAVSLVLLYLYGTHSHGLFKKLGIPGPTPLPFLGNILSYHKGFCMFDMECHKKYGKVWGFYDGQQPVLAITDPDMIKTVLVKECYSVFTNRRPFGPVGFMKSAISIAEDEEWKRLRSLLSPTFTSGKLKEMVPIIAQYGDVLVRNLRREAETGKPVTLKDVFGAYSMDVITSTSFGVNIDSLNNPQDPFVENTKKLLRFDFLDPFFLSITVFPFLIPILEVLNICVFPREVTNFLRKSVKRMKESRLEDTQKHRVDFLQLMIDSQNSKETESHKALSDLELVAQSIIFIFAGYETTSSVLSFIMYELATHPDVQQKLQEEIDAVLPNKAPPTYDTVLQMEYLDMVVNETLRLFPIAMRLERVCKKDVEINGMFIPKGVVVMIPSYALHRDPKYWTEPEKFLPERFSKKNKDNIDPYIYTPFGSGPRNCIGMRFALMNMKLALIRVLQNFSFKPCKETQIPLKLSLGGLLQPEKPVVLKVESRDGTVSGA
Chain of Histamine H4 receptor (Homo sapiens) (Q9H3N8 whole entry): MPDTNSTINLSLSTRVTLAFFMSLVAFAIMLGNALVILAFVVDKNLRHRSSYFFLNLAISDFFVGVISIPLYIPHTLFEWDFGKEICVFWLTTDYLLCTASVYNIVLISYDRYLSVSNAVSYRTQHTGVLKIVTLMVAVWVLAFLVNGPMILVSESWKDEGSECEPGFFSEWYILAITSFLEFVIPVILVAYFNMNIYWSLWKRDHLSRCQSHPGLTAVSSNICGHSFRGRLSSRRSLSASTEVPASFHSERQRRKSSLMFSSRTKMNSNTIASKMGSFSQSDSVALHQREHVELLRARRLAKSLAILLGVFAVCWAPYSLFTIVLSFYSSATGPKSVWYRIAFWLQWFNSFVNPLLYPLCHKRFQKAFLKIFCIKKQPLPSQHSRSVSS
Chain of Cytochrome P450 2D6 (P10635 whole entry): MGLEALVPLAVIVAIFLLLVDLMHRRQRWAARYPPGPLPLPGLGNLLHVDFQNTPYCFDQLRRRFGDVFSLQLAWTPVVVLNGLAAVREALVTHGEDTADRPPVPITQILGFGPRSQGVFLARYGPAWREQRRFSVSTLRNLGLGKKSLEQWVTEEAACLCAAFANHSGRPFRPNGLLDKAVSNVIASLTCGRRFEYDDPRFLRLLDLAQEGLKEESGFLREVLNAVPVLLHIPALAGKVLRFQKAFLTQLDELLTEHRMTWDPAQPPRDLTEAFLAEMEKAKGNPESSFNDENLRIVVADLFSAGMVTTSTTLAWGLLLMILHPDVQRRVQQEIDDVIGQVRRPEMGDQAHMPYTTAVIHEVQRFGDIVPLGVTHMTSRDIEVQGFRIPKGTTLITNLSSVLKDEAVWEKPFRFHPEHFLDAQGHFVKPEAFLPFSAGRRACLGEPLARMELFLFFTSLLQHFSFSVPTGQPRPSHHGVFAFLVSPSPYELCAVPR
Chain of Histamine H1 receptor (Homo sapiens) (P35367 whole entry): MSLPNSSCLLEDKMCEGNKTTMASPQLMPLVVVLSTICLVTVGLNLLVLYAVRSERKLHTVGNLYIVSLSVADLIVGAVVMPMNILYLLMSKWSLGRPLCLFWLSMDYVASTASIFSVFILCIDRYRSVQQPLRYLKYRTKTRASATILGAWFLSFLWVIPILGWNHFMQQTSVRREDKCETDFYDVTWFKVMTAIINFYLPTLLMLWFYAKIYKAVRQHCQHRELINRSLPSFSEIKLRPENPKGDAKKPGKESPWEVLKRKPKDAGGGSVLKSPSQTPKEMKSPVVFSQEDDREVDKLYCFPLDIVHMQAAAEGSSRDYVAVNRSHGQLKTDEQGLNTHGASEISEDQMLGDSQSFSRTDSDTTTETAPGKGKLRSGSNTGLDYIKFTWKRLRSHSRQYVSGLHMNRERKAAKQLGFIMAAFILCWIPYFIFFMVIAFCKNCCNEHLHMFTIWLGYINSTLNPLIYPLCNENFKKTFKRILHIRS
T2 sequence (Q9QYN8 whole entry): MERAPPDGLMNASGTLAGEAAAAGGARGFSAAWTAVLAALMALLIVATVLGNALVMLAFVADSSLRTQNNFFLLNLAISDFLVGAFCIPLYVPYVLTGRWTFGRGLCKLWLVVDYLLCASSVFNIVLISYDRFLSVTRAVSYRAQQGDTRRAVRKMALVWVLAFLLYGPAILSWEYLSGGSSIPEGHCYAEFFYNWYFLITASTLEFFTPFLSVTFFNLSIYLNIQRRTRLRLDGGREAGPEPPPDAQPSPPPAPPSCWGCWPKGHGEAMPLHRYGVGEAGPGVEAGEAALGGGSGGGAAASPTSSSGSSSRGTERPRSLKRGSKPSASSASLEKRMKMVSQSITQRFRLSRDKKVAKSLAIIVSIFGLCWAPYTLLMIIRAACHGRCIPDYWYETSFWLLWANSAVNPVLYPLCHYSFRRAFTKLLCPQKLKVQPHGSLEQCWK

For the molecule `CC(C)N1CCC(Oc2ccc3c(c2)cc2n3C[C@@H](C)N(CC3CC3)C2=O)CC1`, the microsomal CLint (commonly the capacity of the preparation to metabolise the compound, expressed as a volume cleared per time) was 6 µL/min/mg in data set [1] and 10 µL/min/mg in [6]. Further, the figures for the inhibition in data set [2], in data set [5] and in [7] were 8%, 12% and 3%, respectively. In addition, the solubility (commonly how much of the substance goes into solution per volume) in data set [3] was > 441 µg/mL. The logD (as a rule, the decadic logarithm of the distribution of all forms, ionised or not, between an organic phase and buffer at a given pH) in data set [4] was determined as 1.4. Moreover, the pIC50 against Cytochrome P450 2D6, on Cytochrome P450 2C9 and at Cytochrome P450 3A4 was < 4.30 each time. Besides, the pEC50 on Histamine H3 receptor [8] and at Histamine H3 receptor [10] was 7.74 each time. For the same molecule, the Activity entry with Rattus norvegicus [9] was “Non-toxic”. Moreover, the pKi (as a rule, the negative decadic logarithm of the Ki, by convention in mol/L) on Histamine H3 receptor [11] is 8.30; on Histamine H3 receptor [14], 7.92. Moreover, in the data set with Rattus norvegicus [12], testing at 10 mg/kg gave an inhibition in vivo of 64%. Also, in the data set with Rattus norvegicus [13], the inhibition (in general, the change of the read-out against control, counted positive when it falls) was “inactive”.

Regarding `CC(C)N1CCC(Oc2ccc3[nH]c4c(c3c2)CCNC4=O)CC1`, the inhibition against Histamine H3 receptor [15] came to 35%. Besides, the pKi at Histamine H3 receptor [11] is < 5.52.

For `CC(C)N1CCC(Oc2ccc3c(c2)cc2n3CCN(CCO)C2=O)CC1`, the microsomal CLint in data set [1] is 9 µL/min/mg; in data set [6], 11 µL/min/mg. Moreover, the inhibition is 14% in data set [2], -5% in [5] and -1% in data set [7]. Besides, in data set [3], the solubility is > 406 µg/mL. Further, the log distribution coefficient (logD) in data set [4] was -0.25. Further, the results for the pIC50 against Cytochrome P450 2D6, at Cytochrome P450 2C9 and at Cytochrome P450 3A4 were 6.05, < 4.30 and < 4.30, respectively. The pEC50 (as a rule, the negative decadic logarithm of the EC50, by convention in mol/L) at Histamine H3 receptor [8] was 7.25. Besides, on Histamine H3 receptor [11], the pKi was 7.34.

As to `CC(C)N1CCC(Oc2ccc3c(c2)cc2n3CCN(Cc3ccc(F)cc3)C2=O)CC1`, the microsomal CLint in [1] was found to be 5 µL/min/mg; in [6] it was 17 µL/min/mg. Further, the inhibition was -3% in data set [2], 1% in [5] and 17% in [7]. Also, the solubility in data set [3] was 382 µg/mL (≈ 877 µM). In addition, in [4], the log distribution coefficient (logD) amounted to 2.06. Besides, the results for the pIC50 against Cytochrome P450 2D6, against Cytochrome P450 2C9 and against Cytochrome P450 3A4 were 4.46, < 4.30 and < 4.30, respectively. Also, the pEC50 on Histamine H3 receptor [8] is 7.85. For the same molecule, on Histamine H3 receptor [11], the pKi was 8.15.

For the molecule `CC(C)N1CCC(Oc2ccc3c(c2)cc2n3CCN(C)C2=O)CC1`, the microsomal CLint stood at 1 µL/min/mg in [1] and 23 µL/min/mg in data set [6]. Also, the inhibition in [2] was 11%; in data set [5] it was 0%; in [7], -4%. The solubility in [3] is > 455 µg/mL. In data set [4], this molecule had a logD of 0.13. Moreover, the pIC50 (as a rule, −log10 of the IC50, conventionally taken in molar units) at Cytochrome P450 2D6 was 4.82; against Cytochrome P450 2C9 it was < 4.30; against Cytochrome P450 3A4, < 4.30. For the same molecule, at Histamine H3 receptor [8], the pEC50 is 7.32. Besides, the pKi at Histamine H3 receptor [11] was 7.51.
